Experimental data taken from ChEMBL document CHEMBL1125708, “Synthesis and antiviral activity of 5-heteroaryl-substituted 2'-deoxyuridines” (1991).
Values after ≈ are worked out from the molar mass of the structure shown.

Tests used:
Conditions in all cases: Homo sapiens
HEL [1] = assay: Minimum inhibitory concentration required to reduce virus induced plaque formation in HEL cell culture of virus TK- VZV (07-1) was measured; assay type: functional
How it was run: (§1)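 Plaque-reduction assay in human embryonic lung (HEL) cells in 96-well microtiter plates. VZV strains were Oka and YS, plus TK-deficient 07-1 and YS-R. CMV strains were AD169 and Davis. The value is the concentration reducing virus plaque formation by 50%.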

E6SM [2] = assay: Minimum inhibitory concentration required to reduce virus induced cytopathicity in embryonic skin muscle (E6SM) cell culture of virus HSV-2 (Lyons) was measured.; assay type: functional
HEL [3] = assay: In vitro antiviral activity and cytotoxicity, and minimum inhibitory concentration required to reduce cell growth by 50% in HEL cell culture; assay type: functional
How it was run: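 Cytotoxicity was measured as inhibition of growth of human embryonic lung (HEL) cells seeded in 96-well microtiter plates. The value is the concentration reducing cell growth by 50%.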

E6SM [4] = assay: Minimum inhibitory concentration required to reduce virus induced cytopathicity in embryonic skin muscle (E6SM) cell culture of virus HSV-1( F) was measured; assay type: functional
HEL [5] = assay: Minimum inhibitory concentration required to reduce virus induced plaque formation in HEL cell culture of virus VZS (YS) was measured; assay type: functional; how it was run: as §1
E6SM [6] = assay: Minimum inhibitory concentration required to reduce virus induced cytopathicity in embryonic skin muscle (E6SM) cell culture of virus VV was measured
HEL [7] = assay: Minimum inhibitory concentration required to reduce virus induced plaque formation in HEL cell culture of virus CMV (Davis) was measured; assay type: functional; how it was run: as §1
E6SM [8] = assay: Minimum inhibitory concentration required to reduce virus induced cytopathicity in embryonic skin muscle (E6SM) cell culture of virus TK- HSV-1 (B2006) was measured; assay type: functional
HEL [9] = assay: Minimum inhibitory concentration required to reduce virus induced plaque formation in HEL cell culture of virus VZS (OKA) was measured; assay type: functional; how it was run: as §1
E6SM [10] = assay: Minimum inhibitory concentration required to reduce virus induced cytopathicity in embryonic skin muscle (E6SM) cell culture of virus TK- HSV-1 (VMW1837) was measured; assay type: functional
HEL [11] = assay: Minimum inhibitory concentration required to reduce virus induced plaque formation in HEL cell culture of virus CMV (AD169) was measured; assay type: functional; how it was run: as §1
E6SM [12] = assay: Minimum inhibitory concentration required to cause a microscopically detectable change in normal cell morphology; assay type: functional
How it was run: (§2)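 Cytotoxicity was judged by microscopic inspection of uninfected cell monolayers in microtiter plates. The value is the minimum concentration causing a microscopically detectable change in normal cell morphology.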

E6SM [13] = assay: Minimum inhibitory concentration required to reduce virus induced cytopathicity in embryonic skin muscle (E6SM) cell culture of virus HSV-1 (KOS) was measured; assay type: functional
E6SM [14] = assay: Minimum inhibitory concentration required to reduce virus induced cytopathicity in embryonic skin muscle (E6SM) cell culture of virus HSV-2 (G) was measured; assay type: functional
HEL [15] = assay: (§3) Minimum inhibitory concentration required to reduce virus induced cytopathicity in embryonic skin muscle (E6SM) cell culture of virus VSV was measured; assay type: functional
E6SM [16] = assay: Minimum inhibitory concentration required to reduce virus induced cytopathicity in embryonic skin muscle (E6SM) cell culture of virus HSV-1 (Mc Intyre) was measured; assay type: functional
HEL [17] = assay: Minimum inhibitory concentration required to reduce virus induced plaque formation in HEL cell culture of virus TK- VZV (YS-R) was measured; assay type: functional; how it was run: as §1
E6SM [18] = assay: Minimum inhibitory concentration required to reduce virus induced cytopathicity in embryonic skin muscle (E6SM) cell culture of virus HSV-2 (196) was measured.; assay type: functional
HEL [19] = assay: Minimum concentration required to reduce virus induced plaque formation in HEL cell culture of virus TK- VZV (YS-R) was measured; assay type: functional; how it was run: as §1
HEL [20] = assay: minimum inhibitory concentration required to reduce virus induced plaque formation in HEL cell culture of virus VZS (YS) was measured.; assay type: functional; how it was run: as §1
E6SM [21] = assay: Minimum inhibitory concentration required to reduce virus induced cytopathicity in embryonic skin muscle (E6SM) cell culture of virus VV was measured; assay type: functional
E6SM [22] = assay: minimum inhibitory concentration required to cause a microscopically detectable change in normal cell morphology; assay type: functional; how it was run: as §2
E6SM [23] = assay: as §3; assay type: functional
E6SM [24] = assay: Minimum inhibitory concentration required to reduce virus induced cytopathicity in embryonic skin muscle (E6SM) cell culture of virus HSV-2 (196) was measured; assay type: functional
E6SM [25] = assay: minimum inhibitory concentration required to reduce virus induced cytopathicity in embryonic skin muscle (E6SM) cell culture of virus HSV-2 (Lyons) was measured.; assay type: functional

Row | Structure (SMILES) | MIC (HEL [1]) | MIC (E6SM [2]) | MIC (HEL [3]) | MIC (E6SM [4]) | MIC (HEL [5]) | MIC (HEL [7]) | MIC (E6SM [8]) | MIC (HEL [9]) | MIC (E6SM [10]) | MIC (HEL [11]) | MIC (E6SM [12]) | MIC (E6SM [13]) | MIC (E6SM [14]) | MIC (E6SM [16]) | MIC (E6SM [18]) | MIC (HEL [19]) | MIC (HEL [20]) | MIC (E6SM [21]) | MIC (E6SM [23]) | also measured
1 | O=c1[nH]c(=O)n([C@H]2C[C@H](O)[C@@H](CO)O2)cc1/C=C/Br [BRIVUDINE] | 8 µg/mL (≈ 24 µM) | > 400 µg/mL | 200 µg/mL (≈ 600 µM) | 0.07 µg/mL (≈ 0.21 µM) | 0.003 µg/mL (≈ 0.00901 µM) | 250 µg/mL (≈ 750 µM) | 100 µg/mL (≈ 300 µM) | 0.003 µg/mL (≈ 0.00901 µM) | > 400 µg/mL | 250 µg/mL (≈ 750 µM) | > 400 µg/mL | 0.07 µg/mL (≈ 0.21 µM) | 10 µg/mL (≈ 30 µM) | 0.07 µg/mL (≈ 0.21 µM) | > 400 µg/mL | – | – | – | – | MIC (E6SM [6]): 1 µg/mL (≈ 3 µM); MIC (HEL [15]): > 400 µg/mL; MIC (HEL [17]): 0.4 µg/mL (≈ 1.2 µM)
2 | O=c1[nH]c(=O)n([C@H]2C[C@H](O)[C@@H](CO)O2)cc1-c1cc(-c2ccccc2)no1 | 61 µg/mL (≈ 164 µM) | > 40 µg/mL | > 200 µg/mL | > 40 µg/mL | – | 25 µg/mL (≈ 67.3 µM) | > 40 µg/mL | 38 µg/mL (≈ 102 µM) | > 40 µg/mL | 25 µg/mL (≈ 67.3 µM) | – | > 40 µg/mL | > 40 µg/mL | > 40 µg/mL | > 40 µg/mL | > 100 µg/mL | 73 µg/mL (≈ 197 µM) | > 40 µg/mL | > 40 µg/mL | MIC (E6SM [22]): > 40 µg/mL
3 | O=c1[nH]c(=O)n([C@H]2C[C@H](O)[C@@H](CO)O2)cc1-c1cc(Br)no1 | > 100 µg/mL | – | > 50 µg/mL | 2 µg/mL (≈ 5.35 µM) | 0.24 µg/mL (≈ 0.641 µM) | > 100 µg/mL | > 400 µg/mL | 0.09 µg/mL (≈ 0.241 µM) | > 400 µg/mL | > 100 µg/mL | > 400 µg/mL | 7 µg/mL (≈ 18.7 µM) | > 200 µg/mL | 2 µg/mL (≈ 5.35 µM) | – | > 100 µg/mL | – | > 400 µg/mL | > 400 µg/mL | MIC (E6SM [24]): > 400 µg/mL; MIC (E6SM [25]): > 400 µg/mL
4 | O=c1[nH]c(=O)n([C@H]2C[C@H](O)[C@@H](CO)O2)cc1-c1cc(-c2ccc(Cl)cc2)no1 | 22 µg/mL (≈ 54.2 µM) | > 40 µg/mL | > 200 µg/mL | > 40 µg/mL | – | 7 µg/mL (≈ 17.3 µM) | > 40 µg/mL | 9 µg/mL (≈ 22.2 µM) | > 40 µg/mL | 7 µg/mL (≈ 17.3 µM) | > 40 µg/mL | > 40 µg/mL | > 40 µg/mL | > 40 µg/mL | > 40 µg/mL | 77 µg/mL (≈ 190 µM) | > 40 µg/mL | > 40 µg/mL | > 40 µg/mL | –
